Laboratory results from ChEMBL document CHEMBL1275312, “Synthesis of new pyrrolo[2,3-d]pyrimidine derivatives as antibacterial and antifungal agents” (2010).
≈ marks a conversion by molar mass, not a printed value.

Columns and labels:
Type in all cases: functional
Staphylococcus aureus [1] = assay: Antimicrobial activity against Staphylococcus aureus NCTC 7447 by twofold serial dilution method
Method in brief: (§1)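 MIC by two-fold serial dilution, limited to compounds giving inhibition zones of at least 18 mm in the well diffusion screen. Strains: S. aureus NCTC-7447 and E. coli NCTC-10416 on Mueller-Hinton agar at 37 ± 1 °C; C. albicans ATCC-10145 on Sabouraud dextrose agar at 28 ± 1 °C. Inocula were colony suspensions in sterile saline. MIC taken as the lowest concentration (highest dilution) inhibiting growth.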

Staphylococcus aureus [2] = assay: Antimicrobial activity against Staphylococcus aureus NCTC 7447 at 5 mg/ml after 24 hrs by agar well diffusion assay; settings: NCTC 7447, 24 h, read-out: IZ
Method in brief: (§2)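 Agar well diffusion against S. aureus NCTC-7447 and E. coli NCTC-10416 (maintained on Mueller-Hinton agar, 24 h, 37 ± 1 °C) and C. albicans ATCC-10145 (Sabouraud dextrose agar, 48 h, 28 ± 1 °C). Inocula: colonies suspended in 5 mL sterile saline. Wells pre-incubated 1 h in refrigerator, then incubated 24 h at 37 °C (bacteria) or 48 h at 28 °C (fungi). Inhibition zone diameter measured. DMSO blank.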

Escherichia coli [3] = assay: Antimicrobial activity against Escherichia coli NCTC 10416 at 5 mg/ml after 24 hrs by agar well diffusion assay; settings: NCTC 10416, 24 h, read-out: IZ; method in brief: as §2
Candida albicans = assay: Antimicrobial activity against Candida albicans ATCC 10145 at 5 mg/ml after 48 hrs by agar well diffusion assay; settings: ATCC 10145, 48 h, read-out: IZ; method in brief: as §2
Escherichia coli [4] = assay: Antimicrobial activity against Escherichia coli NCTC 10416 by twofold serial dilution method; method in brief: as §1

Compound | MIC (Staphylococcus aureus [1]) | zone of inhibition at 5000 µg/mL (Staphylococcus aureus [2]) | zone of inhibition at 5000 µg/mL (Escherichia coli [3]) | zone of inhibition at 5000 µg/mL (Candida albicans) | MIC (Escherichia coli [4])
Cc1ccc(-c2cc3c(N)nc(N)nc3n2-c2ccccc2)cc1 | 620 µg/mL (≈ 1.97 mM) | 25 mm | 19 mm | 23 mm | 2500 µg/mL (≈ 7.93 mM)
N=c1c2cc(-c3ccc(Br)cc3)n(-c3ccccc3)c2ncn1N | 310 µg/mL (≈ 0.815 mM) | 25 mm | 27 mm | 27 mm | 1250 µg/mL (≈ 3.29 mM)
N=c1c2cc(-c3ccc(Cl)cc3)n(-c3ccccc3)c2ncn1N | 310 µg/mL (≈ 0.923 mM) | 21 mm | 22 mm | 27 mm | 1250 µg/mL (≈ 3.72 mM)
Cc1ccc(-c2cc3c(=N)n(N)cnc3n2-c2ccccc2)cc1 | 620 µg/mL (≈ 1.97 mM) | 21 mm | 20 mm | 21 mm | 2500 µg/mL (≈ 7.93 mM)
N=c1c2cc(-c3ccc(F)cc3)n(-c3ccccc3)c2ncn1N |  | 17 mm | 15 mm | 15 mm | 
c1ccc(-c2cc3c(ncn4ncnc34)n2-c2ccccc2)cc1 |  | 13 mm | 16 mm | 17 mm | 
Brc1ccc(-c2cc3c(ncn4ncnc34)n2-c2ccccc2)cc1 |  | 19 mm | 14 mm | 19 mm | 
Clc1ccc(-c2cc3c(ncn4ncnc34)n2-c2ccccc2)cc1 |  | 17.5 mm | 18 mm | 18 mm | 
Cc1ccc(-c2cc3c(ncn4ncnc34)n2-c2ccccc2)cc1 |  |  |  | 11 mm | 
Fc1ccc(-c2cc3c(ncn4ncnc34)n2-c2ccccc2)cc1 |  | 17 mm | 16 mm | 17 mm | 
Clc1ncnc2c1cc(-c1ccccc1)n2-c1ccccc1 |  | 13 mm | 14 mm | 16.5 mm | 
Clc1ncnc2c1cc(-c1ccc(Br)cc1)n2-c1ccccc1 |  | 16 mm | 17 mm | 17 mm | 
Clc1ccc(-c2cc3c(Cl)ncnc3n2-c2ccccc2)cc1 |  | 12 mm | 13 mm | 12 mm | 
Cc1ccc(-c2cc3c(Cl)ncnc3n2-c2ccccc2)cc1 |  | 12 mm | 13 mm | 16 mm | 
Fc1ccc(-c2cc3c(Cl)ncnc3n2-c2ccccc2)cc1 |  | 15 mm | 13 mm | 15 mm | 
NNc1ncnc2c1cc(-c1ccccc1)n2-c1ccccc1 | 620 µg/mL (≈ 2.06 mM) | 27 mm | 18 mm | 31 mm | 2500 µg/mL (≈ 8.3 mM)
NNc1ncnc2c1cc(-c1ccc(Br)cc1)n2-c1ccccc1 | 620 µg/mL (≈ 1.63 mM) | 25 mm | 15 mm | 23 mm | 
NNc1ncnc2c1cc(-c1ccc(Cl)cc1)n2-c1ccccc1 |  | 17 mm | 16 mm | 19 mm | 
Cc1ccc(-c2cc3c(NN)ncnc3n2-c2ccccc2)cc1 |  | 14 mm | 13 mm | 17 mm | 
NNc1ncnc2c1cc(-c1ccc(F)cc1)n2-c1ccccc1 | 310 µg/mL (≈ 0.971 mM) | 31 mm | 20 mm | 32 mm | 1250 µg/mL (≈ 3.91 mM)
c1ccc(-c2cc3c(ncn4nnnc34)n2-c2ccccc2)cc1 |  | 16 mm | 16 mm | 17 mm | 
Brc1ccc(-c2cc3c(ncn4nnnc34)n2-c2ccccc2)cc1 |  | 16 mm | 15 mm | 17 mm | 

Compound | MIC (Staphylococcus aureus [1]) | zone of inhibition at 5000 µg/mL (Staphylococcus aureus [2]) | zone of inhibition at 5000 µg/mL (Escherichia coli [3]) | zone of inhibition at 5000 µg/mL (Candida albicans) | MIC (Escherichia coli [4])
Clc1ccc(-c2cc3c(ncn4nnnc34)n2-c2ccccc2)cc1 |  | 14 mm | 15 mm | 17 mm | 
Fc1ccc(-c2cc3c(ncn4nnnc34)n2-c2ccccc2)cc1 |  |  |  | 11 mm | 
Nc1ncnc2c1cc(-c1ccccc1)n2-c1ccccc1 |  | 15 mm | 14 mm | 20 mm | 
Nc1ncnc2c1cc(-c1ccc(Cl)cc1)n2-c1ccccc1 |  | 17 mm | 16 mm | 16 mm | 
Cc1ccc(-c2cc3c(N)ncnc3n2-c2ccccc2)cc1 | 2500 µg/mL (≈ 8.32 mM) | 23 mm | 14 mm | 25 mm | 
C/C=N\c1ncnc2c1cc(-c1ccccc1)n2-c1ccccc1 | 1250 µg/mL (≈ 4 mM) | 21 mm | 16 mm | 21 mm | 
C/C=N\c1ncnc2c1cc(-c1ccc(Cl)cc1)n2-c1ccccc1 |  | 17 mm | 16 mm | 17 mm | 
C/C=N/c1ncnc2c1cc(-c1ccc(C)cc1)n2-c1ccccc1 |  | 16 mm | 17 mm | 15 mm | 
Nc1nc(N)c2cc(-c3ccccc3)n(-c3ccccc3)c2n1 | 620 µg/mL (≈ 2.06 mM) | 24 mm | 13 mm | 24 mm | 
Nc1nc(N)c2cc(-c3ccc(Cl)cc3)n(-c3ccccc3)c2n1 | 1250 µg/mL (≈ 3.72 mM) | 24 mm | 14 mm | 23 mm | 
Cc1nc(N)c2cc(-c3ccccc3)n(-c3ccccc3)c2n1 | 1250 µg/mL (≈ 4.16 mM) | 20 mm | 18 mm | 21 mm | 2500 µg/mL (≈ 8.32 mM)
Cc1nc(N)c2cc(-c3ccc(Cl)cc3)n(-c3ccccc3)c2n1 | 620 µg/mL (≈ 1.85 mM) | 25 mm | 14 mm | 24 mm | 
Cc1ccc(-c2cc3c(N)nc(C)nc3n2-c2ccccc2)cc1 |  | 17 mm | 14 mm | 16 mm | 
CCO/C=N/c1c(C#N)cc(-c2ccccc2)n1-c1ccccc1 |  | 16 mm | 17 mm | 19 mm | 
CCO/C=N/c1c(C#N)cc(-c2ccc(Br)cc2)n1-c1ccccc1 |  |  |  | 11 mm | 
CCO/C=N/c1c(C#N)cc(-c2ccc(Cl)cc2)n1-c1ccccc1 |  |  |  | 11 mm | 
CCO/C=N/c1c(C#N)cc(-c2ccc(C)cc2)n1-c1ccccc1 |  |  | 11 mm |  | 
CCO/C=N/c1c(C#N)cc(-c2ccc(F)cc2)n1-c1ccccc1 |  | 13 mm | 13 mm | 16 mm | 
N=c1c2cc(-c3ccccc3)n(-c3ccccc3)c2ncn1N | 1250 µg/mL (≈ 4.15 mM) | 21 mm | 16 mm | 23 mm | 
CC1(C)S[C@@H]2[C@H](NC(=O)[C@H](N)c3ccccc3)C(=O)N2[C@H]1C(=O)O [AMPICILLIN] | 620 µg/mL (≈ 1.77 mM) | 9 mm | 9 mm |  | 1250 µg/mL (≈ 3.58 mM)
OC(Cn1cncn1)(Cn1cncn1)c1ccc(F)cc1F [FLUCONAZOLE] |  |  |  | 26 mm | 
CN(C)[C@@H]1C(O)=C(C(N)=O)C(=O)[C@@]2(O)C(O)=C3C(=O)c4c(O)cccc4[C@@](C)(O)[C@H]3C[C@@H]12 [TETRACYCLINE] |  | 20 mm | 18 mm |  | 
